From ChEMBL document CHEMBL4837245, “Discovery of VU6028418: A Highly Selective and Orally Bioavailable M4 Muscarinic Acetylcholine Receptor Antagonist” (ACS Med Chem Lett, 2021)

How the values were obtained:
P-gp (human) = test: Efflux ratio of apparent permeability basolateral to apical over apical to basolateral side at human P-gp in MDCK-MDR1 cells; format: ADME, cell-based, Canis lupus familiaris; conditions: dog
Summary of the method: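 MDCK cell monolayers overexpressing MDR1 (P-gp). Efflux ratio taken as Papp(B-to-A)/Papp(A-to-B).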

[1] = Antagonist activity at human muscarinic acetylcholine M4 receptor expressed in CHO cells assessed as inhibition of acetylcholine-induced calcium mobilization relative to control; format: cell-based; design: concentration or dose not given beside the values; conditions: concentration not given here
Summary of the method: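 CHO cells stably transfected with human M4 were pretreated with the compound, then stimulated with an EC80 concentration of acetylcholine. The response was read as calcium mobilization, and IC50 was derived from the concentration-response. Each experiment was run in triplicate.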

[2] = Clearance in CD-1 mouse plasma at 1.0 mg/kg, iv measured upto 24 hrs by LC-MS/MS analysis; format: ADME, organism-based
Summary of the method: (§1)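 Single iv and oral (suspension) dosing; iv/po doses 1/10 mg/kg in SD rat, 1/3 mg/kg in CD-1 mouse and beagle dog. Plasma PK parameters are means from two to three animals per species.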

[3] = Clearance in Beagle dog plasma at 1.0 mg/kg, iv measured upto 24 hrs by LC-MS/MS analysis; format: ADME, organism-based, Canis lupus familiaris; summary of the method: as §1
[4] = Volume of distribution at steady state in CD-1 mouse at 1.0 mg/kg, iv measured upto 24 hrs by LC-MS/MS analysis; format: ADME, organism-based; conditions: in vivo, read-out: Vdss
Summary of the method: (§2)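 Pharmacokinetics in Sprague-Dawley rat, CD-1 mouse and beagle dog. Intravenous dose was 1 mg/kg in each species. Oral doses were given as a suspension: 10 mg/kg in rat, 3 mg/kg in mouse and dog. Each parameter is the mean of two to three animals.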

[5] = Volume of distribution at steady state in Beagle dog at 1.0 mg/kg, iv measured upto 24 hrs by LC-MS/MS analysis; format: ADME, organism-based, Canis lupus familiaris; conditions: in vivo, read-out: Vdss; summary of the method: as §2
[6] = Elimination half life in Beagle dog at 1 mg/kg, iv measured upto 24 hrs by LC-MS/MS analysis; format: ADME, organism-based, Canis lupus familiaris; conditions: in vivo, read-out: beta t1/2 (converted); summary of the method: as §1
[7] = Cmax in CD-1 mouse at 3 mg/kg, po measured upto 24 hrs by LC-MS/MS analysis; format: ADME, organism-based; design: route oral, dose 3 mg/kg, time <=24; conditions: in vivo; summary of the method: as §1
[8] = Cmax in Beagle dog at 3 mg/kg, po measured upto 24 hrs by LC-MS/MS analysis; format: ADME, organism-based, Canis lupus familiaris; design: route oral, dose 3 mg/kg, time <=24; conditions: in vivo; summary of the method: as §1
[9] = Tmax in Sprague-Dawley rat at 10 mg/kg, po measured upto 24 hrs by LC-MS/MS analysis; format: ADME, organism-based; conditions: in vivo; summary of the method: as §2
[10] = Tmax in CD-1 mouse at 3 mg/kg, po measured upto 24 hrs by LC-MS/MS analysis; format: ADME, organism-based; conditions: in vivo; summary of the method: as §2
[11] = Tmax in Beagle dog at 3 mg/kg, po measured upto 24 hrs by LC-MS/MS analysis; format: ADME, organism-based, Canis lupus familiaris; conditions: in vivo; summary of the method: as §2
[12] = Oral bioavailability in CD-1 mouse at 3 mg/kg measured upto 24 hrs by LC-MS/MS analysis; format: ADME, organism-based; conditions: in vivo; summary of the method: as §1
[13] = Oral bioavailability in Beagle dog at 3 mg/kg measured upto 24 hrs by LC-MS/MS analysis; format: ADME, organism-based, Canis lupus familiaris; conditions: in vivo; summary of the method: as §1
[14] = Ratio of free drug concentration in brain to plasma of Sprague-Dawley rat at 1 mg/kg, iv; format: ADME, organism-based; conditions: read-out: K(p,uu,brain)
[15] = Ratio of free drug concentration in CSF to plasma of Sprague-Dawley rat at 1 mg/kg, iv; format: ADME, organism-based
Rattus norvegicus [16] = test: Reversal of haloperidol-induced catalepsy in rat at 1.0 mg/kg, po relative to control; format: functional
Summary of the method: (§3)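 Rat haloperidol-induced catalepsy model with oral test dosing at 0.3, 1 and 3 mg/kg alongside vehicle-treated controls. Read-out is latency to withdraw, also expressed as % reversal of catalepsy. Groups compared by ANOVA.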

Rattus norvegicus [17] = test: Reversal of haloperidol-induced catalepsy in po dosed rat; format: functional, organism-based; summary of the method: as §3
[18] = biological target: Muscarinic acetylcholine receptor M3 (Homo sapiens, UniProt P20309); test: Antagonist activity at human muscarinic M3 receptor expressed in CHO cells co-expressing Gqi5 assessed as inhibition of acetylcholine-induced calcium mobilization; format: functional
Sequence of Muscarinic acetylcholine receptor M3 (P20309 whole entry): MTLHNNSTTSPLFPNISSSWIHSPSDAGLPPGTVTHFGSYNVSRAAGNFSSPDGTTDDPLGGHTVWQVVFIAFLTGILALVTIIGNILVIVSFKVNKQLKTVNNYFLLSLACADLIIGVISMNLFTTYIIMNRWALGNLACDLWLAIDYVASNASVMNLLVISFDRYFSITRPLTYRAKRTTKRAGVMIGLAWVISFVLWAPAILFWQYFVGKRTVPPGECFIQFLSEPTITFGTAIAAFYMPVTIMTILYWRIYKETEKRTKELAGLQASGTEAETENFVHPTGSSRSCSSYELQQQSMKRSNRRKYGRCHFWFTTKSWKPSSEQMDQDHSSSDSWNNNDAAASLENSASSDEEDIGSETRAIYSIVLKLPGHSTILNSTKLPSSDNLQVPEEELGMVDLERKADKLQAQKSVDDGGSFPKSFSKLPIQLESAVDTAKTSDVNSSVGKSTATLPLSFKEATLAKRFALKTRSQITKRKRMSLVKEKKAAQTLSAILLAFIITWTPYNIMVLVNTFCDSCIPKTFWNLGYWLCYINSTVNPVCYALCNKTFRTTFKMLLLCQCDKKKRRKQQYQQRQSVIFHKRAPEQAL
Summary of the method: (§4)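 CHO cells stably transfected with the given human mAChR subtype. Compound added before an EC80 concentration of acetylcholine; antagonism read as calcium mobilization. One independent determination in triplicate.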

Cytochrome P450 2C9 = Cytochrome P450 2C9 (Homo sapiens, UniProt P11712); test: Time dependent inhibition of CYP2C9 (unknown origin); format: ADME
Sequence of Cytochrome P450 2C9 (P11712 whole entry): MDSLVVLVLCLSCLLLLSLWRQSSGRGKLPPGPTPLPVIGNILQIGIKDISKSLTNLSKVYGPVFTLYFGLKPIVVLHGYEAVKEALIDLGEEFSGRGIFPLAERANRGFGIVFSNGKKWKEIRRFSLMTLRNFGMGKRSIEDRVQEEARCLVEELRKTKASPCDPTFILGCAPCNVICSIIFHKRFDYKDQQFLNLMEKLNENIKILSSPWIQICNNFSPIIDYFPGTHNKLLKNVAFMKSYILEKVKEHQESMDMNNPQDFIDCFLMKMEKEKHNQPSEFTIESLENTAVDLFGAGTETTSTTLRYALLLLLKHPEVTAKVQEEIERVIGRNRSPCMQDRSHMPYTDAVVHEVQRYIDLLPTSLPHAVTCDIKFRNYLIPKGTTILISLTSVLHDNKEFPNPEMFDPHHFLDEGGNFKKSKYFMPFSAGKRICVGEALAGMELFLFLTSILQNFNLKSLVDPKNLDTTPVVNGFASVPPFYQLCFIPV

Cytochrome P450 2C19 = Cytochrome P450 2C19 (Homo sapiens, UniProt P33261); test: Time dependent inhibition of CYP2C19 (unknown origin); format: ADME
Sequence of Cytochrome P450 2C19 (P33261 whole entry): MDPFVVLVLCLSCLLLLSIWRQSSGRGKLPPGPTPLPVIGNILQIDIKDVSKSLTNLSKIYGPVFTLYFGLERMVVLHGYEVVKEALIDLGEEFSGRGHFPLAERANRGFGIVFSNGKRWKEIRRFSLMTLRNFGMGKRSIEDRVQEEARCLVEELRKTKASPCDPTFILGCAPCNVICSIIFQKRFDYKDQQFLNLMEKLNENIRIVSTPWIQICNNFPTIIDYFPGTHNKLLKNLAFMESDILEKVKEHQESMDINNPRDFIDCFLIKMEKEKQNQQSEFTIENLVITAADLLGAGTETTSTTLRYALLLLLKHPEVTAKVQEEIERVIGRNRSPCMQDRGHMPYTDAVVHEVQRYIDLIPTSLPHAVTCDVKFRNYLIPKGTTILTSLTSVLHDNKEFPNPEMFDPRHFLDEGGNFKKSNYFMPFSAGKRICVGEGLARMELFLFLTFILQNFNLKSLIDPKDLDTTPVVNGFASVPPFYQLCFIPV

CYP1A2 = biological target: T1, CYP1A2 (Homo sapiens, UniProt P05177); test: Induction of CYP1A2 in human hepatocytes relative to control; format: ADME, cell-based, Hepatocyte
T1 sequence (P05177 whole entry): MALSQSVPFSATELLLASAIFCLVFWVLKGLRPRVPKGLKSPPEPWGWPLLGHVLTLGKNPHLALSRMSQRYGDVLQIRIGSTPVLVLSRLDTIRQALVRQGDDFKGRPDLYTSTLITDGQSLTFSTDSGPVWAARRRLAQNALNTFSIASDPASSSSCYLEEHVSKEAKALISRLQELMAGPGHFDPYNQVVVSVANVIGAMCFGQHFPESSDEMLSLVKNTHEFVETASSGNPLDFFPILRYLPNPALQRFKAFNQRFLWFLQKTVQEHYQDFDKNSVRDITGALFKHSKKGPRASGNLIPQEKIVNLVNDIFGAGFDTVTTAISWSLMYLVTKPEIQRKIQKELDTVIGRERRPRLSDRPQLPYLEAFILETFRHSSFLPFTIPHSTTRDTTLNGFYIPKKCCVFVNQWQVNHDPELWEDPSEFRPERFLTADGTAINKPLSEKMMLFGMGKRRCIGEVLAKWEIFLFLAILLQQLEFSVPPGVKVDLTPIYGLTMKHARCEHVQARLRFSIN

CYP3A4 = CYP3A4 (Homo sapiens, UniProt P08684); test: Induction of CYP3A4 in human hepatocytes relative to control; format: ADME, cell-based, Hepatocyte
Sequence of CYP3A4 (P08684 whole entry): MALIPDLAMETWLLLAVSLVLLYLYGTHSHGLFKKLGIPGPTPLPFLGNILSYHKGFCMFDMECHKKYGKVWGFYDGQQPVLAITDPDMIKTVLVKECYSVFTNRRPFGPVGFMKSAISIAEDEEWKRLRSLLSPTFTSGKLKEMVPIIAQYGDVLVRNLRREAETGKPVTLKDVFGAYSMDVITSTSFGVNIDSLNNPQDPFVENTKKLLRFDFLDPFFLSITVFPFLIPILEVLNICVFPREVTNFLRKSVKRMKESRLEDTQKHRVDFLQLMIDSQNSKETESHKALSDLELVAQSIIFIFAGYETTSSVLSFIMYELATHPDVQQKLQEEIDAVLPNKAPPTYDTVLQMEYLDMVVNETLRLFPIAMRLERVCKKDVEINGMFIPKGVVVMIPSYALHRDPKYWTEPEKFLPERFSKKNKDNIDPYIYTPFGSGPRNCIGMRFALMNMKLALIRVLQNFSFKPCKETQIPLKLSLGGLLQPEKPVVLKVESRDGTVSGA

Rattus norvegicus [19] = test: Effect on haloperidol-induced catalepsy in rat assessed as reduction in mean latency to withdraw at 0.3 mg/kg, po (reference value: 43.4 +/- 4.3 sec); format: functional; summary of the method: as §3
Rattus norvegicus [20] = test: Effect on haloperidol-induced catalepsy in rat assessed as reduction in mean latency to withdraw at 1 mg/kg, po (reference value: 43.4 +/- 4.3 sec); format: functional; summary of the method: as §3
Rattus norvegicus [21] = test: Effect on haloperidol-induced catalepsy in rat assessed as reduction in mean latency to withdraw at 3 mg/kg, po (reference value: 43.4 +/- 4.3 sec); format: functional; summary of the method: as §3
hERG = hERG (Homo sapiens, UniProt Q12809); test: Inhibition of human ERG at 10 uM relative to control
Sequence of hERG (Q12809 whole entry): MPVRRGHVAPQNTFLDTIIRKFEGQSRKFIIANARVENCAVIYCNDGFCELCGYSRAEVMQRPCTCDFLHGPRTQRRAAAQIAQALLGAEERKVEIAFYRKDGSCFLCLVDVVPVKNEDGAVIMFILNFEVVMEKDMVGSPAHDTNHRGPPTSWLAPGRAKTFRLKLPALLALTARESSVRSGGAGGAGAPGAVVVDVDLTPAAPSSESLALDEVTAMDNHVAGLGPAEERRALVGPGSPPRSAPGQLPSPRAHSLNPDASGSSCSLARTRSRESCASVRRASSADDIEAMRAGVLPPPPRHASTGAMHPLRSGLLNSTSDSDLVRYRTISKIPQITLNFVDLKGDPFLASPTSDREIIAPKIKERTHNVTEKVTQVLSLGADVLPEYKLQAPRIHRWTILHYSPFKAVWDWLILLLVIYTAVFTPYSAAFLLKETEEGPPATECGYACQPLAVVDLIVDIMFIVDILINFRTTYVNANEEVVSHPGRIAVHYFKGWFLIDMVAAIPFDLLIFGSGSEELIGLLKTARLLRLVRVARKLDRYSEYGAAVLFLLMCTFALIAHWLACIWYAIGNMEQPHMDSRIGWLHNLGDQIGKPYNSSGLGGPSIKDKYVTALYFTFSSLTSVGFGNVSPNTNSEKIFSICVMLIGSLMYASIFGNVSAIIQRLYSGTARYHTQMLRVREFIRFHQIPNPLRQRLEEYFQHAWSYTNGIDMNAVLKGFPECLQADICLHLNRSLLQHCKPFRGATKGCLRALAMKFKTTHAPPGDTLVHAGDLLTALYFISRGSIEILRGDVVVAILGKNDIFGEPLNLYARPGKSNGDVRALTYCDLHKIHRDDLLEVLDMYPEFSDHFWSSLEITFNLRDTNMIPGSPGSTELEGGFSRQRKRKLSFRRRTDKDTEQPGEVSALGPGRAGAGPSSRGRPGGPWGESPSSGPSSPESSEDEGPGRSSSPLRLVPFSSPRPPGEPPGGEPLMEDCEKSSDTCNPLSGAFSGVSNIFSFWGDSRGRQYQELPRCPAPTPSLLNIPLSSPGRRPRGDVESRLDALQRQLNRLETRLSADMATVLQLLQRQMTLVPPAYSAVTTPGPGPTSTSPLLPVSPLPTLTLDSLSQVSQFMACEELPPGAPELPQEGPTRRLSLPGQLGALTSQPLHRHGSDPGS

[22] = biological target: Sigma non-opioid intracellular receptor 1 (Homo sapiens, UniProt Q99720); test: Inhibition of human sigma1 receptor by radioligand binding assay
Sequence of Sigma non-opioid intracellular receptor 1 (Q99720 whole entry): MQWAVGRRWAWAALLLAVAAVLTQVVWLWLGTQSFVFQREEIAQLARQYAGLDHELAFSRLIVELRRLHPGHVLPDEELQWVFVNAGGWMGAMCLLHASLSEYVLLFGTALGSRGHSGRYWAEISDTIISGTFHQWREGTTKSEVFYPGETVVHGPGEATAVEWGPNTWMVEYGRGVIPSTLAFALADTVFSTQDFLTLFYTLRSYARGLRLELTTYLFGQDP

[23] = biological target: Voltage-gated inwardly rectifying potassium channel KCNH2 (Homo sapiens, UniProt Q12809); test: Inhibition of human ERG by patch clamp assay
Sequence of Voltage-gated inwardly rectifying potassium channel KCNH2 (Q12809 whole entry): as the sequence (Q12809 whole entry) above

[24] = biological target: Muscarinic acetylcholine receptor M5 (Homo sapiens, UniProt P08912); test: Antagonist activity at human muscarinic M5 receptor expressed in CHO cells co-expressing Gqi5 assessed as inhibition of acetylcholine-induced calcium mobilization; format: functional; summary of the method: as §4

Fc1cc(F)c(F)c(-c2ccc(N[C@H]3C[C@@H]4CN(CC5CCOCC5)C[C@@H]4C3)nn2)c1
efflux ratio (P-gp (human)): 8.9
inhibition [1]: 3%
inhibition ([1]; tested as the 2H-labelled form): 3%
clearance [2]: 1.02 L/h/kg
clearance [3]: 2.58 L/h/kg
Vd [4]: 10.6 L/kg
Vd [5]: 8.5 L/kg
half-life [6]: 15 h
Cmax [7]: 0.181 µg/mL
Cmax [8]: 0.07 µg/mL
Tmax [9]: 1.5 h
Tmax [10]: 6.67 h
Tmax [11]: 17 h
bioavailability [12]: ≥ 100%
bioavailability [13]: 86%
Kp uu [14]: 0.61
Kp uu [15]: 0.24
Activity (Rattus norvegicus [16]): 50.9%
Activity (Rattus norvegicus [17]): Dose-Dependent Effect
IC50 [18]: > 10 µM
IC50 (Cytochrome P450 2C9): > 100 µM
IC50 (Cytochrome P450 2C19): > 100 µM
Emax (CYP1A2): 2.1%
Emax (CYP3A4): 2.1%
Activity (Rattus norvegicus [19]): 32 s
Activity (Rattus norvegicus [20]): 21.3 s
Activity (Rattus norvegicus [21]): 15.1 s
inhibition at 10 µM (hERG): 61%
Ki [22]: 0.0169 µM
IC50 [23]: 0.431 µM
IC50 [24]: > 10 µM
